Series [1] deals with MC65. The series is described as follows: Inhibition of mitochondrial complex 1 in human MC65 cells assessed as protective potency concentration. The class given is cell-based.
The species named for series [2] is Mus musculus. As to the kind of experiment: Inhibition of mitochondrial complex 1 in permeabilized mouse brain mitochondria assessed as reduction in ROS production at 1 uM incubated for 1 hr after TC removal by Amplex Red and horseradish peroxidase based assay.
A short description of series [3]: Drug localization in mitochondria human MC65 cells at 3 uM incubated for 3.5 hrs by immunocytochemistry. The class given is ADME. Conditions: mc65, 3.5 h. Summed up:
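MC65 cells plated 24 h on poly-D-lysine coverslips, given 3 μM probe for 3.5 h, then MitoTracker Red (300 nM) for 30 min. Fixed in 4% formaldehyde 15 min, DAPI-stained, mounted. Imaged by confocal microscopy (63x/1.40 oil) and analysed for colocalization coefficients.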

Series [4] is described as follows: Drug localization in mitochondria mouse cortical neuron at 25 uM incubated for 4 hrs by immunocytochemistry. The class given is ADME. Conditions: cortical neurone. Summed up:
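Mouse primary cortical neurons (E15.5 C57BL/6J cortex, DIV 10–12; cytarabine 1 μM from DIV 3–6) given 25 μM probe for 4 h, then Mitotracker Red CMXRos (25 nM) for 30 min. Washed by half-media exchanges with phenol-red-free medium. Imaged live by confocal microscopy, 63x/1.4 NA oil objective.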

The species entered for series [5] is Mus musculus. As to the kind of experiment: Binding affinity to purified C57BL/6 mouse cerebral cortex mitochondrial complex 1 assessed as labelling of 75 kDa sub unit at 1 to 10 uM incubated for 45 mins under irradiation by SDS-PAGE analysis. As to conditions: Mitochondria, dose microM 1-10, time 45.0 min. Summed up: (§1)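 Preincubated with DMSO or competitor 45 min at 4 °C, then photoaffinity probe added for 30 min at 4 °C. Irradiated 365 nm, 10 min on ice, then run on SDS-PAGE. Read by in-gel fluorescence (488 nm excitation), or after streptavidin pull-down by silver stain. Three independent experiments.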

Series [6] is filed under the species Mus musculus. The series is described as follows: Binding affinity to purified C57BL/6 mouse cerebral cortex mitochondrial complex 1 assessed as labelling of 51 kDa sub unit at 1 to 10 uM incubated for 45 mins under irradiation by SDS-PAGE analysis. As to conditions: Mitochondria, dose microM 1-10, time 45.0 min. In short, it runs like this:
as §1

The species entered for series [7] is Mus musculus. As to the kind of experiment: Binding affinity to purified C57BL/6 mouse cerebral cortex mitochondrial complex 1 assessed as labelling of 24 kDa sub unit at 1 to 10 uM incubated for 45 mins under irradiation by SDS-PAGE analysis. Conditions: Mitochondria, dose microM 1-10, time 45.0 min. In short, it runs like this:
as §1

For series [8], the species on record is Mus musculus. The series is described as follows: Binding affinity to purified C57BL/6 mouse cerebral cortex mitochondrial complex 1 assessed as labelling of 13 kDa sub unit at 1 to 10 uM incubated for 45 mins under irradiation by SDS-PAGE analysis. Conditions: Mitochondria, dose microM 1-10, time 45.0 min. In short, it runs like this: as §1
The species named for series [9] is Mus musculus. As to the kind of experiment: Binding affinity to purified C57BL/6 mouse cerebral cortex mitochondrial complex 1 assessed as labelling of IF site ( 49 kDa) sub unit at 1 to 10 uM incubated for 45 mins under irradiation by SDS-PAGE analysis. As to conditions: Mitochondria, dose microM 1-10, time 45.0 min. Summed up:
as §1

The species named for series [10] is Mus musculus. The series is described as follows: Binding affinity to purified C57BL/6 mouse cerebral cortex mitochondrial complex 1 assessed as labelling of 51 kDa sub unit at 10 uM in presence of ZCM-I-1 incubated for 45 mins under irradiation by SDS-PAGE analysis. As to conditions: Mitochondria. In short, it runs like this: as §1
For series [11], the species on record is Mus musculus. The series is described as follows: Binding affinity to purified C57BL/6 mouse cerebral cortex mitochondrial complex 1 assessed as labelling of 24 kDa sub unit at 10 uM in presence of ZCM-I-1 incubated for 45 mins under irradiation by SDS-PAGE analysis. Conditions: Mitochondria. In short, it runs like this:
as §1

For series [12], the species on record is Mus musculus. The series is described as follows: Binding affinity to purified C57BL/6 mouse cerebral cortex mitochondrial complex 1 assessed as labelling of 13 kDa sub unit at 10 uM in presence of ZCM-I-1 incubated for 45 mins under irradiation by SDS-PAGE analysis. As to conditions: Mitochondria. Summed up:
as §1

The species entered for series [13] is Mus musculus. The series is described as follows: Binding affinity to purified C57BL/6 mouse cerebral cortex mitochondrial complex 1 assessed as labelling of IF site ( 49 kDa) sub unit at 10 uM in presence of ZCM-I-1 incubated for 45 mins under irradiation by SDS-PAGE analysis. As to conditions: Mitochondria. In short, it runs like this:
as §1

Series [14] is filed under the species Mus musculus. As to the kind of experiment: Binding affinity to purified C57BL/6 mouse cerebral cortex mitochondrial complex 1 assessed as labelling of 75 kDa sub unit at 10 uM in presence of NADH incubated for 45 mins under irradiation by SDS-PAGE analysis. As to conditions: Mitochondria. In short, it runs like this: as §1
Series [15] is filed under the species Mus musculus. As to the kind of experiment: Binding affinity to purified C57BL/6 mouse cerebral cortex mitochondrial complex 1 assessed as labelling of 51 kDa sub unit at 10 uM in presence of NADH incubated for 45 mins under irradiation by SDS-PAGE analysis. As to conditions: Mitochondria. Summed up:
as §1

For series [16], the species on record is Mus musculus. As to the kind of experiment: Binding affinity to purified C57BL/6 mouse cerebral cortex mitochondrial complex 1 assessed as labelling of 24 kDa sub unit at 10 uM in presence of NADH incubated for 45 mins under irradiation by SDS-PAGE analysis. As to conditions: Mitochondria. In short, it runs like this:
as §1

The species named for series [17] is Mus musculus. The series is described as follows: Binding affinity to purified C57BL/6 mouse cerebral cortex mitochondrial complex 1 assessed as labelling of 13 kDa sub unit at 10 uM in presence of NADH incubated for 45 mins under irradiation by SDS-PAGE analysis. Conditions: Mitochondria. Summed up: as §1
The species entered for series [18] is Mus musculus. As to the kind of experiment: Binding affinity to purified C57BL/6 mouse cerebral cortex mitochondrial complex 1 assessed as labelling of 49 kDa sub unit at 10 uM in presence of NADH incubated for 45 mins under irradiation by SDS-PAGE analysis. Conditions: Mitochondria. In short, it runs like this: as §1
For series [19], the species on record is Mus musculus. The series is described as follows: Binding affinity to purified C57BL/6 mouse cerebral cortex mitochondrial complex 1 assessed as labelling of 49 kDa sub unit at 10 uM in presence of FMN incubated for 45 mins under irradiation by SDS-PAGE analysis. Conditions: Mitochondria. In short, it runs like this: as §1
The species entered for series [20] is Mus musculus. As to the kind of experiment: Binding affinity to purified C57BL/6 mouse cerebral cortex mitochondrial complex 1 assessed as labelling of 13 kDa sub unit at 10 uM in presence of FMN incubated for 45 mins under irradiation by SDS-PAGE analysis. Conditions: Mitochondria. In short, it runs like this: as §1
Series [21] is filed under the species Mus musculus. The series is described as follows: Binding affinity to purified C57BL/6 mouse cerebral cortex mitochondrial complex 1 assessed as labelling of 24 kDa sub unit at 10 uM in presence of FMN incubated for 45 mins under irradiation by SDS-PAGE analysis. Conditions: Mitochondria. Summed up:
as §1

Series [22] is filed under the species Mus musculus. As to the kind of experiment: Binding affinity to purified C57BL/6 mouse cerebral cortex mitochondrial complex 1 assessed as labelling of 51 kDa sub unit at 10 uM in presence of FMN incubated for 45 mins under irradiation by SDS-PAGE analysis. Conditions: Mitochondria. In short, it runs like this: as §1
The species entered for series [23] is Mus musculus. The series is described as follows: Binding affinity to purified C57BL/6 mouse cerebral cortex mitochondrial complex 1 assessed as labelling of 75 kDa sub unit at 10 uM in presence of FMN incubated for 45 mins under irradiation by SDS-PAGE analysis. As to conditions: Mitochondria. Summed up: as §1
The species entered for series [24] is Mus musculus. The series is described as follows: Binding affinity to purified C57BL/6 mouse cerebral cortex mitochondrial complex 1 assessed as labelling of 75 kDa sub unit at 10 uM in presence of IQ site inhibitor rotenone incubated for 45 mins under irradiation by SDS-PAGE analysis. Conditions: Mitochondria. In short, it runs like this: as §1
The species named for series [25] is Mus musculus. The series is described as follows: Binding affinity to purified C57BL/6 mouse cerebral cortex mitochondrial complex 1 assessed as labelling of 51 kDa sub unit at 10 uM in presence of IQ site inhibitor rotenone incubated for 45 mins under irradiation by SDS-PAGE analysis. Conditions: Mitochondria. Summed up:
as §1

The species named for series [26] is Mus musculus. The series is described as follows: Binding affinity to purified C57BL/6 mouse cerebral cortex mitochondrial complex 1 assessed as labelling of 24 kDa sub unit at 10 uM in presence of IQ site inhibitor rotenone incubated for 45 mins under irradiation by SDS-PAGE analysis. Conditions: Mitochondria. Summed up: as §1
For series [27], the species on record is Mus musculus. As to the kind of experiment: Binding affinity to purified C57BL/6 mouse cerebral cortex mitochondrial complex 1 assessed as labelling of 13 kDa sub unit at 10 uM in presence of IQ site inhibitor rotenone incubated for 45 mins under irradiation by SDS-PAGE analysis. As to conditions: Mitochondria. In short, it runs like this:
as §1

Series [28] is filed under the species Mus musculus. The series is described as follows: Binding affinity to purified C57BL/6 mouse cerebral cortex mitochondrial complex 1 assessed as labelling of 49 kDa sub unit at 10 uM in presence of IQ site inhibitor rotenone incubated for 45 mins under irradiation by SDS-PAGE analysis. As to conditions: Mitochondria. Summed up:
as §1

The species named for series [29] is Mus musculus. The series is described as follows: Binding affinity to purified C57BL/6 mouse cerebral cortex mitochondrial complex 1 assessed as labelling of 75 kDa sub unit at 10 uM in presence of ZCM-I-1 incubated for 45 mins under irradiation by SDS-PAGE analysis. Conditions: Mitochondria. Summed up: as §1

Active and inactive are the calls of the source. No cut-off for these calls is given here.

Turning to `COc1ccc2[nH]cc(CCNC(=O)C(CCC3(CCc4cn(CCCNc5ccc([N+](=O)[O-])c6nonc56)nn4)N=N3)C(=O)CCc3ccc(O)cc3)c2c1` (centres undefined), the INH in [1] was 96.8 nM. Besides, the inhibition result in series [2] was “inactive”. Besides, the Drug uptake result in [3] and in series [4] was “Active” each time. The outcome in series [5], in series [6], in series [7], in [8], in series [9] and in [24] was Active. Moreover, the result in series [25], in series [26], in series [27] and in series [28] was Active. Besides, the result in series [10], in series [11], in series [12], in [13], in series [14] and in series [15] was inactive. Further, the result in [16], in series [17], in [18], in [19], in series [20] and in series [21] was inactive. The result in series [22] and in series [23] was inactive.

Take `COc1ccc2[nH]cc(CCNC(=O)C(CCC3(CCc4cn(CCOCCOCCNC(=O)CCCCC5SCC6NC(=O)NC65)nn4)N=N3)C(=O)CCc3ccc(O)cc3)c2c1` (centres undefined): the INH in series [1] is above 3 nM. For the same compound, the outcome in series [29], in series [10], in series [11], in [12] and in series [13] was inactive.

(Values after ChEMBL document CHEMBL4665824, “Characterization and Discovery of a Selective Small-Molecule Modulator of Mitochondrial Complex I Targeting a Unique Binding Site” (J Med Chem, 2020).)
